Measurements taken from ChEMBL document CHEMBL1152809, “Structure-activity relationships of orotidine-5'-monophosphate decarboxylase inhibitors as anticancer agents” (J Med Chem, 2009).
Active and inactive are the calls of the source. No cut-off for these calls is given here.

Tests used:
SNB-19 = test: Antitumor activity against human SNB19 cells up to 50 uM after 3 days by WST1 assay; type: functional, cell-based
Outline: (§1)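 Cell lines grown in Iscove's MDM with 5% FCS, 50 µM 2-mercaptoethanol, penicillin and streptomycin; suspension lines kept at 0.5-1.5 × 10^6 cells/mL, adherent lines subconfluent. Cells seeded in triplicate at 10^4 cells/100 µL. Compounds were dissolved in water and added immediately at 0 to 100 µM final. WST.1 read at 440 nm on day 3; IC50 taken from OD versus concentration plots.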

COLO 205 = test: Antitumor activity against human COLO205 cells after 3 days by WST1 assay; type: functional, cell-based; details: for IC50: COLO 205, 72 h; outline: as §1
OCI-AML2 = test: Antitumor activity against human OCI-AML2 cells after 3 days by WST1 assay; type: functional, cell-based; details: OCI-AML2, 72 h; outline: as §1
[1] = Antitumor activity against human OCI-My 2 cells after 3 days by WST1 assay; type: functional, cell-based; details: 72 h; outline: as §1
T47D = test: Antitumor activity against human T47D cells up to 50 uM after 3 days by WST1 assay; type: functional, cell-based; outline: as §1
MCF7 [2] = test: Antitumor activity against human MCF7 cells after 3 days by WST1 assay; type: functional, cell-based; details: MCF7, 72 h; outline: as §1
OVCAR-4 = test: Antitumor activity against human OVCAR4 cells after 3 days by WST1 assay; type: functional, cell-based; details: for IC50: OVCAR-4, 72 h; outline: as §1
PC-3 = test: Antitumor activity against human PC3 cells up to 50 uM after 3 days by WST1 assay; type: functional, cell-based; outline: as §1
[3] = Antitumor activity against human OCI-LY7 cells after 3 days by WST1 assay; type: functional, cell-based; details: OCI-Ly7, 72 h; outline: as §1
[4] = Antitumor activity against human SKW3 cells after 3 days by WST1 assay; type: functional, cell-based; details: SKW3, 72 h; outline: as §1
Hs-578T = test: Antitumor activity against human Hs 578T cells up to 50 uM after 3 days by WST1 assay; type: functional, cell-based; outline: as §1
[5] = Antitumor activity against human OCI-AML1 cells after 3 days by WST1 assay; type: functional, cell-based; details: ML1, 72 h; outline: as §1
[6] = Antitumor activity against human MDA468 cells after 3 days by WST1 assay; type: functional, cell-based; details: MDA-MB-468, 72 h; outline: as §1
[7] = Cytotoxicity against human CCD-967 cells up to 50 uM after 3 days by WST1 assay; type: cell-based; details: ccd-967, 72 h
Outline: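 Cells grown in Iscove's MDM with 5% FCS, 50 µM 2-mercaptoethanol and antibiotics, kept subconfluent if adherent. Seeded in triplicate at 10^4 cells/100 µL with compounds (in water) added at once, 0 to 100 µM final. WST.1 formazan read at 440 nm on day 3; IC50 from OD versus concentration.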

MDA-MB-468 = test: Antitumor activity against human MDA468 cells up to 50 uM after 3 days by WST1 assay; type: functional, cell-based; outline: as §1
[8] = Antitumor activity against human LOX cells after 3 days by WST1 assay; type: functional, cell-based; details: 72 h; outline: as §1
MCF7 [9] = test: Antitumor activity against human MCF7 cells up to 50 uM after 3 days by WST1 assay; type: functional, cell-based; outline: as §1

| IC50 (COLO 205) [µM] | IC50 (OCI-AML2) [µM] | IC50 (MCF7 [2]) [µM] | IC50 (OVCAR-4) [µM] | Structure (SMILES) | Activity (SNB-19) | IC50 [1] [µM] | Activity (T47D) | Activity (PC-3) | IC50 [3] [µM] | IC50 [4] [µM] | Activity (Hs-578T) | IC50 [5] [µM] | IC50 [6] [µM] | Activity [7] | Activity (MDA-MB-468) | IC50 [8] [µM] | Activity (MCF7 [9]) | Activity (COLO 205) | Activity (OVCAR-4) |
| --- | --- | --- | --- | --- | --- | --- | --- | --- | --- | --- | --- | --- | --- | --- | --- | --- | --- | --- | --- |
| > 50 | 11.7 | 4.4 | > 50 | CC(=O)OC[C@H]1O[C@@H](n2c(I)cc(=O)[nH]c2=O)[C@H](O)[C@@H]1O | inactive | 1.3 | inactive | inactive | 36.2 | 1.6 | inactive | 15.2 | > 50 | Not Active | inactive | 1.1 | – | – | – |
| > 50 | > 50 | > 50 | > 50 | [N-]=[N+]=Nc1cc(=O)[nH]c(=O)n1[C@@H]1O[C@H](CO)[C@@H](O)[C@H]1O | inactive | > 50 | inactive | inactive | > 50 | > 50 | inactive | > 50 | > 50 | Not Active | inactive | > 50 | inactive | – | – |
| > 50 | > 50 | > 50 | > 50 | CN(C)c1cc(=O)[nH]c(=O)[nH]1 | inactive | > 50 | inactive | inactive | > 50 | > 50 | inactive | > 50 | > 50 | Not Active | inactive | > 50 | inactive | – | – |
| – | – | 31.4 | – | CCc1c(F)c(=O)[nH]c(=O)n1[C@@H]1O[C@H](CO)[C@@H](O)[C@H]1O | inactive | 1.4 | inactive | inactive | 1.9 | 1.2 | inactive | 2.1 | 5.3 | Not Active | – | 4.5 | – | – | – |
| – | > 50 | > 50 | – | O=c1cc(NO)n([C@@H]2O[C@H](CO)[C@@H](O)[C@H]2O)c(=O)[nH]1 | inactive | > 50 | inactive | inactive | > 50 | > 50 | inactive | > 50 | > 50 | Not Active | inactive | > 50 | inactive | inactive | inactive |
| > 50 | > 50 | > 50 | > 50 | COC(=O)c1cc(=O)[nH]c(=O)n1[C@@H]1O[C@H](CO)[C@@H](O)[C@H]1O | inactive | 42.3 | inactive | inactive | > 50 | > 50 | inactive | > 50 | > 50 | Not Active | inactive | > 50 | inactive | – | – |
| > 50 | > 50 | > 50 | > 50 | CNc1cc(=O)[nH]c(=O)n1[C@@H]1O[C@H](CO)[C@@H](O)[C@H]1O | inactive | > 50 | inactive | inactive | > 50 | > 50 | inactive | > 50 | > 50 | Not Active | inactive | > 50 | inactive | – | – |
| > 50 | > 50 | > 50 | > 50 | O=c1cc(O)n([C@@H]2O[C@H](CO)[C@@H](O)[C@H]2O)c(=O)[nH]1 | inactive | > 50 | inactive | inactive | > 50 | > 50 | inactive | > 50 | > 50 | Not Active | inactive | > 50 | inactive | – | – |
| > 50 | > 50 | > 50 | > 50 | Nc1cc(=O)[nH]c(=O)n1[C@@H]1O[C@H](CO)[C@@H](O)[C@H]1O | inactive | > 50 | inactive | inactive | > 50 | > 50 | inactive | > 50 | > 50 | Not Active | inactive | > 50 | inactive | – | – |
| > 50 | > 50 | > 50 | > 50 | N#Cc1cc(=O)[nH]c(=O)n1[C@@H]1O[C@H](CO)[C@@H](O)[C@H]1O | inactive | > 50 | inactive | inactive | > 50 | > 50 | inactive | > 50 | > 50 | Not Active | inactive | > 50 | inactive | – | – |
| > 50 | > 50 | > 50 | > 50 | O=c1cc(O)n([C@@H]2O[C@H](COP(=O)(O)O)[C@@H](O)[C@H]2O)c(=O)[nH]1 | inactive | > 50 | inactive | inactive | > 50 | > 50 | inactive | > 50 | > 50 | Not Active | inactive | > 50 | inactive | – | – |
| – | – | – | – | O=c1[nH]c(=O)n([C@@H]2O[C@H](CO)[C@@H](O)[C@H]2O)cc1F [5-FLUOROURIDINE] | inactive | – | inactive | inactive | – | – | inactive | – | – | Not Active | inactive | – | inactive | – | – |
| > 50 | > 50 | > 50 | > 50 | Cc1cc(=O)[nH]c(=O)n1[C@@H]1O[C@H](CO)[C@@H](O)[C@H]1O | inactive | > 50 | inactive | inactive | > 50 | > 50 | inactive | > 50 | > 50 | Not Active | inactive | > 50 | inactive | – | – |
| > 50 | 16 | > 50 | > 50 | O=c1cnn([C@@H]2O[C@H](COP(=O)(O)O)[C@@H](O)[C@H]2O)c(=O)[nH]1 [6-AZA-URIDINE MONOPHOSPHATE] | inactive | 18.7 | inactive | inactive | > 50 | 2.8 | inactive | 6.1 | > 50 | Not Active | inactive | 6.7 | inactive | – | – |
| > 50 | > 50 | > 50 | > 50 | O=c1[nH]c(=O)n([C@@H]2O[C@H](CO)[C@@H](O)[C@H]2O)c(I)c1F | inactive | > 50 | inactive | inactive | > 50 | > 50 | inactive | > 50 | > 50 | Not Active | inactive | > 50 | inactive | – | – |
| > 50 | > 50 | > 50 | > 50 | CN(C)c1cc(=O)[nH]c(=O)n1[C@@H]1O[C@H](CO)[C@@H](O)[C@H]1O | inactive | > 50 | inactive | inactive | > 50 | > 50 | inactive | > 50 | > 50 | Not Active | inactive | > 50 | inactive | – | – |
